Data published in ChEMBL document CHEMBL3826876, “Toward the Development of Specific G-Quadruplex Binders: Synthesis, Biophysical, and Biological Studies of New Hydrazone Derivatives” (J Med Chem, 2016).
Calls of active or inactive are those of the source. No cut-off for these calls is given here.

How the values were obtained:
[1] = Effect on synthetic c-KIT1 G-quadruplex DNA topology at 4 mol equiv by circular dichroism spectroscopic analysis
Method in brief: (§1)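 CD spectra at 20 °C, 230-360 nm, 3 scans averaged, baseline subtracted; 10 µM G4 or 15 µM duplex in potassium- or lithium-phosphate pH 7.0 buffers with 100 mM KCl (c-kit2, c-myc: 5 mM potassium phosphate, 20 mM KCl); ligand 4 molar equiv added to folded DNA from 6 mM DMSO stock.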

U2OS [2] = experiment: Stabilization of nuclear G-quadruplex DNA in human U2OS cells at 0.2 to 1 uM after 24 hrs by DAPI staining based immunofluorescence assay; type: cell-based
Method in brief: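 U2OS seeded at 100000 cells/ml, treated 24 h after seeding for 24 h; fixed methanol:acetic acid 3:1, 0.1% Triton X-100, 2% milk block. Stained with in-house His-purified BG4, anti-FLAG, Alexa 488 anti-rabbit; nuclei DAPI. Per-cell signal as corrected total cell fluorescence; Student's t test.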

[3] = Ratio of IC50 for human U2OS cells to stabilization of nuclear G-quadruplex DNA in human U2OS cells
[4] = Binding affinity to 5' and 3'-terminal G-tetrads of synthetic MYC22 G14T/G23T double mutant G-quadruplex DNA in presence of 70 mM KCl solution by NMR spectroscopic analysis
Method in brief: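 1H NMR titration at 25 °C, 700 MHz, water-suppressed 1D spectra; DNA 0.2-0.5 mM strand in H2O/D2O 9:1. Myc22 in 25 mM KH2PO4, 70 mM KCl, 0.2 mM EDTA, pH 7.0; c-kit2 T12/T21 in 5 mM KH2PO4, 20 mM KCl, 0.2 mM EDTA, pH 6.8. Ligand in DMSO-d6 added stepwise into the tube; imino proton shifts followed.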

[5] = Effect on synthetic telomere 23 parallel G-quadruplex DNA topology at 4 mol equiv by circular dichroism spectroscopic analysis; method in brief: as §1
U2OS [6] = experiment: Cytotoxicity against human U2OS cells assessed as cell killing after 24 hrs by MTT assay; type: functional, cell-based
Method in brief: (§2)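 U2OS and HCT116 in DMEM with 10% FBS, 1% L-glutamine, seeded at 40000 cells/ml; 24 h later exposed for 1 h or 24 h, then drug-free medium 1-2 days. MTT 1 h at 37 °C, DMSO solubilisation, absorbance 595 nm. IC50 by linear regression; two independent experiments in triplicate, mean ± SE.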

[7] = Binding affinity to synthetic self-complementary DNA 12-mer duplex assessed as change in melting temperature at 4 mol equiv in presence of 100 mM KCl buffer by circular dichroism spectroscopic analysis
Method in brief: (§3)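 CD melting, 20-100 °C at 1 °C/min, signal at 264 (parallel), 290 (antiparallel) or 280 nm (duplex). G4 DNA 10 µM or duplex 15 µM, folded by heating at 90 °C 5 min and slow cooling, in 10 mM potassium phosphate (c-kit1, Tel23, Tel26) or lithium phosphate (Tel23-p, ds12) pH 7.0 with 100 mM KCl. Ligand 4 equiv; Tm by curve fit, ΔTm vs DNA alone; duplicate average.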

U2OS [8] = experiment: Cytotoxicity against human U2OS cells assessed as cell death after 24 hrs by FACS analysis; type: cell-based
[9] = Induction of parallel G-quadruplex formation in synthetic unfolded c-KIT1 DNA assessed as increase in molar ellipticity after 10 mins by in absence of metal cation circular dichroism titration method
Method in brief: (§4)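 CD titration without metal ions: unfolded oligonucleotide 12-15 µM in 50 mM Tris; ligand added in 0.5 equiv steps, spectrum recorded 10 min after each addition at 20 °C, 230-360 nm, 3 scans averaged.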

[10] = Binding affinity to synthetic c-KIT2 G-quadruplex DNA assessed as change in melting temperature at 4 mol equiv in presence of 20 mM KCl buffer by circular dichroism spectroscopic analysis
Method in brief: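 CD melting as for other targets (20-100 °C, 1 °C/min, 10 µM folded G4, ligand 4 equiv), but in 5 mM potassium phosphate with 20 mM KCl; c-kit2 read at 264 nm as parallel G4. ΔTm from fitted Tm, duplicate average.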

[11] = Binding affinity to 5'-FAM/3'-TAMRA labeled c-KIT2 G-quadruplex DNA (unknown origin) assessed as change in melting temperature at 4:1 ligand:DNA ratio in presence of 20 mM KCl buffer by FRET assay
Method in brief: (§5)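 FRET melting of FAM/TAMRA-labelled G4 oligos (400 nM, annealed 85 °C 10 min) with ligand at 4 equiv, same buffers as CD (20 mM KCl for c-kit2 and c-myc; 100 mM KCl for telomeric parallel form, annealed at high concentration). Excitation 450-495 nm, emission 515-545 nm, read every 0.5 °C over 30-100 °C; ΔTm by curve fit; duplicate runs averaged.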

[12] = Binding affinity to synthetic telomere 23 G-quadruplex DNA assessed as change in melting temperature at 4 mol equiv in presence of 100 mM KCl buffer by circular dichroism spectroscopic analysis; method in brief: as §3
[13] = Effect on synthetic telomere 23 G-quadruplex DNA topology at 4 mol equiv by circular dichroism spectroscopic analysis; method in brief: as §1
[14] = Binding affinity to synthetic c-KIT2 G-quadruplex DNA assessed as increase in thermal stability in presence of 20 mM KCl buffer by circular dichroism spectroscopic analysis
Method in brief: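 CD melting in 5 mM potassium phosphate, 20 mM KCl, 10 µM folded G4, heated 20-100 °C at 1 °C/min; ligand:DNA ratios 1:1, 2:1 and 4:1 compared; Tm from curve fit.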

[15] = Effect on synthetic c-MYC G-quadruplex DNA topology at 4 mol equiv by circular dichroism spectroscopic analysis; method in brief: as §1
[16] = Binding affinity to synthetic c-KIT1 G-quadruplex DNA assessed as change in melting temperature at 4 mol equiv in presence of 100 mM KCl buffer by circular dichroism spectroscopic analysis; method in brief: as §3
[17] = Binding affinity to 5'-FAM/3'-TAMRA labeled c-MYC G-quadruplex DNA (unknown origin) assessed as change in melting temperature at 4:1 ligand:DNA ratio in presence of 20 mM KCl buffer by FRET assay; method in brief: as §5
[18] = Binding affinity to synthetic telomere 26 G-quadruplex DNA assessed as change in melting temperature at 4 mol equiv in presence of 100 mM KCl buffer by circular dichroism spectroscopic analysis; method in brief: as §3
[19] = Induction of parallel G-quadruplex formation in synthetic unfolded c-KIT2 DNA assessed as increase in molar ellipticity after 10 mins in absence of metal cation by circular dichroism titration method; method in brief: as §4
[20] = Binding affinity to synthetic c-MYC G-quadruplex DNA assessed as change in melting temperature at 4 mol equiv in presence of 20 mM KCl buffer by circular dichroism spectroscopic analysis
U2OS [21] = experiment: Cytotoxicity against human U2OS cells assessed as cell death after 24 hrs by microscopic analysis; type: cell-based
[22] = Effect on preformed synthetic c-MYC parallel G-quadruplex DNA topology in tris buffer after 10 mins by circular dichroism titration method
U2OS [23] = experiment: Cytotoxicity against human U2OS cells assessed as cell killing after 1 hr by MTT assay; type: functional, cell-based; method in brief: as §2

Activity [1]: inactive
Activity [4]: Active
Activity [5]: inactive
ΔTm [7]: -0.8 °C
Activity [9]: inactive
ΔTm [10]: 9.5 °C
ΔTm [11]: 15 °C
ΔTm [12]: -2.4 °C
Activity [13]: inactive
Activity [14]: Dose-dependent effect
Activity [15]: inactive
ΔTm [16]: 2.7 °C
ΔTm [17]: > 20 °C
ΔTm [18]: -3 °C
Activity [19]: inactive
ΔTm [20]: > 20 °C
Activity [22]: inactive
SMILES: Br.O=Cc1c(-c2ccccc2)nc2n1ccc1nc(-c3ccccc3)c(/C=N/NC3=NCCN3)n12
Activity (U2OS [2]): Active
Ratio [3]: 4
IC50 (U2OS [6]): 0.845 µM
Activity (U2OS [8]): Non-toxic
Activity (U2OS [21]): Non-toxic
IC50 (U2OS [23]): 5.73 µM
